{
  "source": "paper PMC8891099",
  "about": "(Clinical Pharmacokinetics, 2021)",
  "key": {"[1]": {"assay": "Population pharmacokinetic model of finerenone in FIDELIO-DKD", "type": "in vivo, human", "method_in_brief": "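Nonlinear mixed-effects model of sparse plasma levels after oral 10 or 20 mg once daily. Sampling was a month-4 trough plus post-dose samples at any time on yearly visits. Structure: two compartments with equal volumes, transit-compartment absorption and first-order elimination, starting from a phase IIb model. Covariate search used single addition and forward inclusion at p 0.01 and backward deletion at p 0.001.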"}, "[2]": {"test_system": "patients with CKD and T2D", "conditions": "corresponding to sustained eGFR decrease ≥ 57%, under finerenone treatment ref 3; cited from earlier work"}, "[3]": {"test_system": "patients with CKD and T2D", "assay": "Parametric time-to-event exposure-response", "type": "in vivo", "conditions": "Homo sapiens, read-out: EC50 (half-maximal drug effect concentration)", "method_in_brief": "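Parametric time-to-event model (Weibull hazard) for the first composite kidney event, with exposure-response as an Emax function driven by central-compartment concentration. Input was individual concentration-time profiles from post-hoc PK estimates, actual dosing history and covariates; typical PK parameters were used for subjects lacking them. Delay and Hill coefficient were tested. Checked by visual predictive checks with observed dropout.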"}, "[4]": {"test_system": "patients with CKD and T2D", "assay": "FIDELIO-DKD phase III study, kidney outcome events", "type": "in vivo, human", "conditions": "finerenone group, 504 of 2833 patients, median follow-up of 2.6 years"}, "[5]": {"conditions": "covariate parameter, population PK model"}, "[6]": {"conditions": "inter-individual variability, population PK model"}, "[7]": {"conditions": "population PK model estimate, FIDELIO-DKD patients"}},
  "data": [
    {"smiles": "CCOc1ncc(C)c2c1[C@H](c1ccc(C#N)cc1OC)C(C(N)=O)=C(C)N2", "note": "[finerenone]", "values": [
      {"measurement": "Effect for Korean subjects on Vc/F", "setting": "[1]; [5]", "value": 1.29},
      {"measurement": "Effect of body weight on Vc/F", "setting": "[1]; [5]", "value": 0.501},
      {"measurement": "Absorption lag time", "setting": "[1]; fixed in population PK model", "value": "0.215 (fixed) h"},
      {"measurement": "Ratio Vp/F and Vc/F", "setting": "[1]; fixed in population PK model", "value": "1 (fixed)"},
      {"measurement": "Relative bioavailaility", "setting": "[1]; fixed in population PK model", "value": "1 (fixed)"},
      {"measurement": "Covariance CL/F × Vc/F", "setting": "[1]; [6]", "value": 0.0442},
      {"measurement": "ω^2 Vc/F", "setting": "[1]; [6]", "value": 0.104},
      {"measurement": "dose linearity of pharmacokinetics", "setting": "[1]; over the investigated dose range (10 and 20 mg once daily)", "value": "dose linear"},
      {"measurement": "Inter-individual variability of CL/F expressed as CV", "setting": "[1]; population PK model", "value": "^aShrinkage was 26.6%, variability expressed as CV: 31.8%"},
      {"measurement": "Inter-individual variability of Vc/F expressed as CV", "setting": "[1]; population PK model", "value": "^bShrinkage was 47.8%, variability expressed as CV: 33.0%"},
      {"measurement": "CL/F", "setting": "[1]; [7]", "value": 29.9, "unit": "L/h"},
      {"measurement": "Q/F", "setting": "[1]; [7]", "value": 0.335, "unit": "L/h"},
      {"measurement": "Vc/F", "setting": "[1]; [7]", "value": 113, "unit": "L"},
      {"measurement": "Ka", "setting": "[1]; population PK model estimate, FIDELIO-DKD patients, oral 10 or 20 mg once daily", "value": 22.5, "unit": "h⁻¹"},
      {"measurement": "σ^2", "setting": "[1]; residual error, population PK model", "value": 0.313},
      {"measurement": "reduction of secondary endpoint doubling of serum creatinine", "setting": "[2]", "value": 32, "unit": "%"},
      {"measurement": "EC50", "setting": "[3]", "value": 0.166, "unit": "ng/mL"},
      {"measurement": "patients with a kidney event contributing to the composite endpoint", "setting": "[4]", "value": 17.8, "unit": "%"}
    ]}
  ]
}
